TRPC4 inh: inhibitors of mouse TRPC4 channel. Q9QUQ5. HEK293 TRPC4beta/mu-opioid, DAMGO-evoked Fluo4 calcium flux; hits give low values. B-score at 10 µM. hit rate 0.39% among 300,000. AID 2247;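 active means B-score over 3 SD under the library average, no early fluorescence shift, positive overall ratio signal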
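Signal: kinetic Fluo4 fluorescence imaging of calcium influx. Material: stable TRPC4beta/mu-opioid receptor HEK293 cells. Probe or stimulus: DAMGO in two steps, submaximal then maximal.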
TRPC4 act: activators of mouse TRPC4 channel | B-score at 10 µM | HEK293 TRPC4beta/mu-opioid, Fluo4 calcium fluorescence; hits give high values | hit rate 0.49% among 310,000 | Q9QUQ5;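 active means B-score above 5 SD of library B-scores, and initial fluorescence ratio not above library mean plus 5 SD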;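 further: positive B-score marks a calcium rise read as TRPC4 activation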
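System – HEK293 cells stably co-expressing mouse TRPC4beta and mu-opioid receptor · Signal – Fluo4 calcium-sensitive dye fluorescence, kinetic, 1 Hz baseline · Benchmarks – buffer (low) and maximal DAMGO (high) · Read-out – B score of integrated fluorescence ratio per well · Incubation – dye loading 45 min room temperature, 110 s kinetic read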
TRPC4 potent: allosterically enhances the mouse TRPC4 cation channel; Q9QUQ5; hit rate 0.42% among 310,000; HEK293 TRPC4beta/mu-opioid, DAMGO EC20, Fluo-4 Ca2+ flux; hits give high values; B-score at 10 µM;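 active means B-score of calcium response area above 5 SD of library B-scores, with initial fluorescence ratio within 5 SD of library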
TRPC6 inhibitor: inhibitors of mouse TRPC6 channel; HEK293-TRPC6, membrane potential dye, ACh-evoked depolarization; hits give low values; B-score at 10 µM; hit rate 1.1% among 310,000; Q61143;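 active means B-score under library mean minus 3 SD, initial fluorescence not abnormally high, positive integrated signal ratio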;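 further: B-score derived from integrated fluorescence ratio over the kinetic read; more negative B-score means stronger inhibition of depolarization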
TRPC6 act: activators of mouse TRPC6 channel; Q61143; HEK293-TRPC6 membrane potential dye fluorescence; hits give high values; B-score at 10 µM; hit rate 0.13% among 310,000;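 active means B-score of the integrated fluorescence ratio above library mean plus 3 SD, and starting fluorescence ratio within library mean plus 5 SD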;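 further: higher score means more depolarization so channel activation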
TRPC4 sel inh 2: second check of whether TRPC6 inhibitors also affect mouse TRPC4; hit rate 42% among 920; shares compounds with TRPC6 inhibitor; HEK293 TRPC4/MOR, membrane potential dye fluorescence; channel activated by saturating DAMGO dose; inhibition, % at 10 µM;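 active means compounds whose fluorescence signal differed from control wells by over 3 SD, either direction, in both duplicate plates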
TRPC4 spec: selectivity of TRPC6 inhibitors: effect on mouse TRPC4; hit rate 61% among 920; activity change, negative = inhibition, % at 10 µM; HEK293 TRPC4/mu-opioid, membrane potential fluorescence; shares compounds with TRPC6 inhibitor; AID 2777;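 active means rise or fall in signal beyond 3 SD of buffer-only wells in both replicate plates, either sign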;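 further: integrated kinetic ratio of fluorescence range over baseline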
HEK293 MPD ctr 2-1: second check of TRPC6 inhibitor effects in parental HEK293 cells; shares compounds with TRPC6 inhibitor; parental HEK293 membrane potential dye fluorescence; maximal acetylcholine challenge after compound addition; signal change vs control, % at 10 µM; hit rate 31% among 920;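 active means membrane potential signal moving either way by over 3 SD of the maximum-effect control, in both duplicate plates, meaning non-specific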
HEK293 MPD ctr-1: checks TRPC6 inhibitor effects in parental HEK293 cells; shares compounds with TRPC6 inhibitor; AID 2780; membrane potential signal change, % at 10 µM; parental HEK293 membrane potential dye fluorescence; hit rate 60% among 920;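 active means membrane potential signal shifting up or down by more than 3 SD of buffer-only wells, on both duplicate plates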
HEK293 MPD ctr-2: parental HEK293 nonspecific activity of TRPC6 modulators | shares compounds with TRPC6 inhibitor | membrane potential dye fluorescence | membrane potential signal change, % at 10 µM | hit rate 51% among 2,400;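 active means membrane potential signal moves up or down beyond 5 SD from buffer-only wells, on both duplicate plates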
HEK293 MPD ctr 2-2: second counter-screen for TRPC6 modulators: effect in parental HEK293 cells | shares compounds with TRPC6 inhibitor | membrane potential dye fluorescence; after compound, maximal acetylcholine stimulation | inhibition, % at 10 µM | hit rate 14% among 2,400 | AID 488926;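 active means membrane potential signal drops by more than 5 SD from the mean control signal, in both duplicate plates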
TRPC4 ctr mod: tests whether TRPC6 modulators also affect mouse TRPC4; shares compounds with TRPC6 inhibitor; HEK293 TRPC4/mu-opioid, membrane potential fluorescence; percent change from control (negative = decrease, positive = increase), % at 10 µM; hit rate 69% among 2,400; AID 488927;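 active means membrane potential signal moved up or down beyond 5 SD of buffer control wells, in both duplicate plates, actives on both sides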
TRPC4 ctr inh 2: second check of whether TRPC6 modulators also affect mouse TRPC4. inhibition, % at 10 µM. HEK293 TRPC4/mu-opioid, membrane potential dye fluorescence; stimulated with maximal-effect DAMGO. hit rate 55% among 2,400. shares compounds with TRPC6 inhibitor;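 active means drop in membrane potential signal beyond 5 SD of the control wells in both duplicate plates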;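 further: TRPC4 counter screen for TRPC6 hits run under conditions tuned for TRPC6 not TRPC4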
TRPC6 inh conf: confirmation of mouse TRPC6 inhibitors | shares compounds with TRPC6 inhibitor | HEK293-TRPC6, membrane potential dye, ACh-evoked depolarization | inhibition, % at 10 µM | hit rate 43% among 3,300 | AID 488960;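 active means fluorescence ratio falls more than 5 SD below the full-stimulation control mean, in both duplicate runs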;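 further: integrated fluorescence ratio of peak minus minimum over baseline after agonist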
TRPC6 act confirm: mouse TRPC6 activator confirmation | activation, % at 10 µM | HEK293-TRPC6 membrane potential dye fluorescence, FDSS | hit rate 11% among 2,800 | AID 488961 | shares compounds with TRPC6 inhibitor;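 active means ratio signal rise beyond 5 SD above unstimulated control wells' mean, seen in both duplicate runs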
A number is an active result; n = inactive; x = not tested or not shown. An excerpt weighted towards active compounds, which were near 2.3% of everything screened.

SMILES | TRPC4 inh | TRPC4 act | TRPC4 potent | TRPC6 inhibitor | TRPC6 act | HEK293 MPD ctr-2 | HEK293 MPD ctr 2-2 | TRPC4 ctr mod | TRPC4 ctr inh 2 | TRPC6 inh conf | TRPC6 act confirm | others
CC(C)OCCCN1CN(S(=O)(=O)c2cccc(Cl)c2)c2nc3ccccc3nc21 | n | n | n | -5.1 | n | n | n | 9.5% | n | n | n
COc1ccc2c(C)c(CC(=O)N3CCN(C(=O)C4COc5ccccc5O4)CC3)c(=O)oc2c1 (centres undefined) | n | n | n | -5.3 | n | 238% | n | 44% | n | n | x
CCCCCCN1C=C/C(=C\C=C(C#N)C#N)c2ccccc21 | n | n | n | n | n | x | x | x | x | x | x
CCCCCCCCCCCCOC(=O)C[N+](C)(C)C | -6 | n | n | -6.93 | n | x | x | x | x | 56.0% | n | TRPC4 sel inh 2=n;TRPC4 spec=0.8%;HEK293 MPD ctr 2-1=323.5%;HEK293 MPD ctr-1=n
CCOc1ccc(OCc2ccc(C(=O)NCc3ccncc3)o2)cc1 | n | n | n | n | n | x | x | x | x | x | x
O=C(NC1CCOC1)c1ccc(OC2CCN(CCc3ccccc3)CC2)cc1 (centres undefined) | n | n | n | n | n | x | x | x | x | x | x
CN(C)CCCN(C(=O)c1ccc(S(=O)(=O)N2CCc3ccccc3C2)cc1)c1nc2c(F)cccc2s1 | n | n | n | n | n | x | x | x | x | x | x
OCCNc1nc(-c2ccccc2)nc2ccccc12 | n | n | n | n | n | x | x | x | x | x | x
CC(=O)Nc1ccc(C(=O)OCCC(C)C)cc1 | n | n | n | -6.8 | n | x | x | x | x | n | n | TRPC4 sel inh 2=n;TRPC4 spec=n;HEK293 MPD ctr 2-1=n;HEK293 MPD ctr-1=n
O=C(COc1ccccc1)NC1CCCCCCC1 | n | n | 39 | -6 | n | 102% | n | 77% | n | n | x
O=c1[nH]c(CN2CCN(C/C=C/c3ccccc3)CC2)nc2cc(Cl)ccc12 | n | n | n | -5.3 | n | n | n | 8.5% | 44% | n | n
Cc1cc(C)nc(NC2=NC3CCCCC3N2)n1 (centres undefined) | n | n | n | -8.9 | n | 192% | 128% | -10% | 54% | 56% | n
CCN(CC)CCCNC(=S)N1CCn2c(nc3ccccc32)C1 | n | n | n | n | n | x | x | x | x | x | x
Cc1ccc(NC(=S)NCCN(C2CCCCC2)C2CCCC2)cc1C | n | n | n | -5.2 | n | 110% | n | 16% | 66% | n | x
COc1cc(NC(=O)CSCC(=O)Nc2cccc(C(F)(F)F)c2)c(Cl)cc1Cl | n | n | n | -7.31 | n | x | x | x | x | n | n | TRPC4 sel inh 2=n;TRPC4 spec=n;HEK293 MPD ctr 2-1=n;HEK293 MPD ctr-1=n
COc1ccc2c(c1)c1c3n2CCN(C)C3=NCC1 | n | n | n | -13 | n | -290% | 90% | -44% | 46% | 58% | n

High-throughput results as filed in PubChem.
